Measured values: ChEMBL document CHEMBL3425429
Calls of active or inactive are those of the source. No cut-off for these calls is given here.

What was measured:
[1] = Cytotoxicity against human HBL1 cells assessed as cell viability after 72 hrs by MTT assay; type: functional, cell-based; conditions: HBL1, 72 h
[2] = target: Tyrosine-protein kinase Yes (Homo sapiens, UniProt P07947); assay: Inhibition of human Yes
Method in brief: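 Recombinant human kinase assayed in Eurofins KinaseProfiler panel; IC50 reported as mean of two independent experiments.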

Rattus norvegicus = assay: AUC (0 to infinity) in Sprague-Dawley rat at 10 mg/kg, po by LC/MS analysis; type: ADME, organism-based, Plasma; design: time infinity, dose 10 mg/kg, route oral; conditions: in vivo
Method in brief: (§1)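 Single oral gavage dose in male Sprague-Dawley rats fasted overnight; serial blood drawn via surgically placed jugular vein catheters at set times, plasma separated at once and measured by HPLC-MS/MS; noncompartmental parameters fitted; n=5.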

[3] = target: Serine/threonine-protein kinase mTOR (Homo sapiens, UniProt P42345); assay: Inhibition of human mTOR
Method in brief: (§2)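 Recombinant human protein kinases screened through the Eurofins KinaseProfiler service. IC50 values are means of two independent experiments.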

MDA-MB-231 [4] = assay: Antitumor activity against human MDA-MB-231 cells xenografted in SCID mouse assessed as tumor growth inhibition at 30 mg/kg/day, po qd administered for 18 days measured every 3 days during compound dosing relative to vehicle-treated control; type: functional; conditions: read-out: TGI
Method in brief: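 SCID mice (5–6 weeks) given subcutaneous injections of 5 ×10^6 MDA-MB-231 cells; at 150–200 mm3 tumors, randomized into 6 groups of 6; oral daily dosing (vehicle 25% PEG400 + 5% DMSO in sterile water), paclitaxel 10 mg/kg/week by tail vein; tumors measured every 3 days, volume = ab²/2; side effects monitored daily.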

MDA-MB-231 [5] = assay: cells; conditions: Homo sapiens, MDA-MB-231, 72 h
Mus musculus [6] = assay: In vivo inhibition of Src phosphorylation in tumor of SCID mouse xenografted with human MDA-MB-231 cells at 30 mg/kg/day, po administered for 18 days measured post last dose by immunohistochemical analysis relative to vehicle-treated control; type: functional, organism-based
Method in brief: (§3)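 SCID mice carrying subcutaneous MDA-MB-231 xenografts received oral dosing once daily for 18 days (vehicle 25% PEG400 plus 5% DMSO in sterile water); at the end, tumors formalin-fixed and paraffin-embedded, 4–8 μm sections immunostained (Ki67, phospho-proteins) or TUNEL/AP-Red labelled, and compared with control.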

MDA-MB-231 [7] = assay: Induction of apoptosis in human MDA-MB-231 cells assessed as viable cells at 0.3 uM after 48 hrs by annexin V-FITC/propidium iodide staining-based flow cytometric analysis (reference value: 94.4%); type: functional; conditions: MDA-MB-231, 48 h, read-out: Activity
[8] = Cmax in Sprague-Dawley rat at 10 mg/kg, po by LC/MS analysis; type: ADME, organism-based; design: dose 10 mg/kg, route oral; conditions: in vivo; method in brief: as §1
MDA-MB-231 [9] = assay: Effect on AKT phosphorylation in human MDA-MB-231 cells at 0.001 to 1 uM after 20 hrs by Western blot analysis; type: cell-based
Method in brief: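 MDA-MB-231 cells exposed to a concentration series for 20 h at 37 °C, lysed in RIPA with protease inhibitor cocktail, cleared by centrifugation, protein quantified by Bradford, resolved by SDS-PAGE, transferred to PVDF and immunoblotted.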

MDA-MB-231 [10] = assay: Induction of apoptosis in human MDA-MB-231 cells assessed as viable cells at 0.1 uM after 48 hrs by annexin V-FITC/propidium iodide staining-based flow cytometric analysis (reference value: 94.4%); type: functional; conditions: MDA-MB-231, 48 h, read-out: Activity
[11] = target: Cyclin-dependent kinase 7 (Homo sapiens, UniProt P50613); assay: Inhibition of human CDK7; method in brief: as §2
Chain of Cyclin-dependent kinase 7 (P50613 whole entry): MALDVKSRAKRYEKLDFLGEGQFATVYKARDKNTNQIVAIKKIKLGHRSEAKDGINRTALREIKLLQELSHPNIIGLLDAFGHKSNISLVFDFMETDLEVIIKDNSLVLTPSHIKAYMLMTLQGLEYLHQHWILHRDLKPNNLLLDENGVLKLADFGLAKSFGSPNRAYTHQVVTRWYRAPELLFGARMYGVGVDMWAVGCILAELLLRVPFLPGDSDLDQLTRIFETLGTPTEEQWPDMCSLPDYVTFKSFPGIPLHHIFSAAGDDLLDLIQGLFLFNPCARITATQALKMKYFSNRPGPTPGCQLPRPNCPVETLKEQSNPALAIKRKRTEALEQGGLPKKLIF

MDA-MB-231 [12] = assay: Antitumor activity against human MDA-MB-231 cells xenografted in mouse assessed as tumor growth inhibition at 40 mg/kg/day, po; type: functional, organism-based
Method in brief: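 Oral daily dosing at 40 mg kg−1 d−1 began once MDA-MB-231 xenografts reached about 200 mm3; three mice per group; tumor volume tracked.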

[13] = target: NUAK family SNF1-like kinase 1 (Homo sapiens, UniProt O60285); assay: Inhibition of human Ark5; method in brief: as §2
Chain of NUAK family SNF1-like kinase 1 (O60285 whole entry): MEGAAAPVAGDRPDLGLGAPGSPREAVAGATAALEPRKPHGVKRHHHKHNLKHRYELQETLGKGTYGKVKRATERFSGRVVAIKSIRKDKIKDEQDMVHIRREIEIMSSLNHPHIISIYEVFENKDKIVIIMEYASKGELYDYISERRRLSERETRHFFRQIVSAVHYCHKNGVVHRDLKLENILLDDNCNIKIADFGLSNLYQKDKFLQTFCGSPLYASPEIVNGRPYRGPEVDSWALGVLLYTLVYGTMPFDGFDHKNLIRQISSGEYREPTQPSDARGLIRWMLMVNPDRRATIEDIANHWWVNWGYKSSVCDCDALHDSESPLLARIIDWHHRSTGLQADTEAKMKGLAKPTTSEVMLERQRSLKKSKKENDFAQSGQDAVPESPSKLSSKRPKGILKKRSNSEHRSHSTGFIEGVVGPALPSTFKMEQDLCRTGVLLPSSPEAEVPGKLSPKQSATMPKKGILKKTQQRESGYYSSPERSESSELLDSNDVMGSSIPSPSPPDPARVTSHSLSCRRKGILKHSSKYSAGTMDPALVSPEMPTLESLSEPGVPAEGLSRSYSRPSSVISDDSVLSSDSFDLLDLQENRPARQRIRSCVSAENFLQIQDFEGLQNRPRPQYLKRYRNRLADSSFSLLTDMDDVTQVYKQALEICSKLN

MDA-MB-231 [14] = assay: Antitumor activity against human MDA-MB-231 cells xenografted in SCID mouse assessed as increase in number of apoptotic cells in tumor at 30 mg/kg/day, po administered for 18 days measured post last dose by TUNEL assay; type: functional, organism-based; method in brief: as §3
MDA-MB-231 [15] = assay: Induction of apoptosis in human MDA-MB-231 cells assessed as late apoptotic cells at 0.1 uM after 24 hrs by annexin V-FITC/propidium iodide staining-based flow cytometric analysis (reference value: 2.67%); type: functional
MDA-MB-231 [16] = assay: Induction of apoptosis in human MDA-MB-231 cells after 24 to 48 hrs by annexin V-FITC/propidium iodide staining-based flow cytometric analysis; type: functional, cell-based
Mus musculus [17] = assay: In vivo inhibition of ERK phosphorylation in tumor of SCID mouse xenografted with human MDA-MB-231 cells at 30 mg/kg/day, po administered for 18 days measured post last dose by immunohistochemical analysis relative to vehicle-treated control; type: functional, organism-based; method in brief: as §3
[18] = target: Mitogen-activated protein kinase 8 (Homo sapiens, UniProt P45983); assay: Inhibition of human JNK1alpha1; method in brief: as §2
Chain of Mitogen-activated protein kinase 8 (P45983 whole entry, looked up): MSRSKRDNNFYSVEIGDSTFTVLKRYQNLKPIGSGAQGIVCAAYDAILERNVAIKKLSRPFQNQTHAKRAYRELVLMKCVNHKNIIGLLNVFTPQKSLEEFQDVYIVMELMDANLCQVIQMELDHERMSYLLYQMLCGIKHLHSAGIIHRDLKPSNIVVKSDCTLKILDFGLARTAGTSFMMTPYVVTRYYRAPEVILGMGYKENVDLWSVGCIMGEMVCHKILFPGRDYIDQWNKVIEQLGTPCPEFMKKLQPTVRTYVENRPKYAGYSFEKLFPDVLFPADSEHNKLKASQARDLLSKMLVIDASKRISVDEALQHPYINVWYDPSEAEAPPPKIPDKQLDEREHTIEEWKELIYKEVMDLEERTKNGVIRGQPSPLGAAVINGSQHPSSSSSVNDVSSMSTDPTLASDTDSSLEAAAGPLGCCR

[19] = Tmax in Sprague-Dawley rat at 10 mg/kg, po by LC/MS analysis; type: ADME, organism-based; design: dose 10 mg/kg, route oral; conditions: in vivo
Method in brief: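 Male Sprague-Dawley rats fitted with jugular vein catheters and fasted overnight, then given a single 10 mg/kg oral gavage dose; n=5. Serial blood samples were spun at once to plasma and analysed by LC-MS/MS. Noncompartmental parameters were fitted.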

[20] = target: T1, Proto-oncogene tyrosine-protein kinase Src (Homo sapiens, UniProt P12931)
T1 sequence (P12931 2-536 limits assumed): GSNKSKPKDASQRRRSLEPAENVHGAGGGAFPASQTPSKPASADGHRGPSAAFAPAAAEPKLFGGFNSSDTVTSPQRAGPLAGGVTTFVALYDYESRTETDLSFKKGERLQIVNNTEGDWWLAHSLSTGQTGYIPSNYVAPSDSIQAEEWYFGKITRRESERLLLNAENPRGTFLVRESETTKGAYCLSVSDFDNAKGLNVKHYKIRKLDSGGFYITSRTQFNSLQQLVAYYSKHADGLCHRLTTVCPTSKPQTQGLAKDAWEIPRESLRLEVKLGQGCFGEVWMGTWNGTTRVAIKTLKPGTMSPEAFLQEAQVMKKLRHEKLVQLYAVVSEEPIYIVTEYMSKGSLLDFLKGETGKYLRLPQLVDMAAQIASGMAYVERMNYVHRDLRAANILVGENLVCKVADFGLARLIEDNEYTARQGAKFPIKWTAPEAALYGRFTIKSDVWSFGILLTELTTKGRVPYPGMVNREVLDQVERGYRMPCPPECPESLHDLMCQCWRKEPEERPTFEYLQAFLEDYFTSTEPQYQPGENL

MDA-MB-231 [21] = assay: Induction of apoptosis in human MDA-MB-231 cells assessed as early apoptotic cells at 0.3 uM after 48 hrs by annexin V-FITC/propidium iodide staining-based flow cytometric analysis (reference value: […]); type: functional
MDA-MB-231 [22] = assay: Inhibition of ERK phosphorylation in human MDA-MB-231 cells at 0.001 to 1 uM after 20 hrs by Western blot analysis; type: cell-based
Method in brief: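 MDA-MB-231 cells exposed to a concentration series for 20 h at 37 °C, then washed in ice-cold saline and lysed in RIPA buffer with protease cocktail. Lysates were cleared at 12 000 rpm for 10 min at 4 °C and protein measured by Bradford. Equal protein was run on SDS-PAGE, transferred to PVDF and immunoblotted for phospho-proteins.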

[23] = target: T1, Proto-oncogene tyrosine-protein kinase Src; remark: listed apart in the source
MDA-MB-231 [24] = assay: Antitumor activity against human MDA-MB-231 cells xenografted in SCID mouse assessed as reduction in number of proliferating cells in tumor at 30 mg/kg/day, po administered for 18 days measured post last dose by Ki67 staining-based assay; type: functional, organism-based; method in brief: as §3
[25] = target: Mitogen-activated protein kinase 1 (Homo sapiens, UniProt P28482); assay: Inhibition of human MAPK1; method in brief: as §2
Chain of Mitogen-activated protein kinase 1 (P28482 whole entry): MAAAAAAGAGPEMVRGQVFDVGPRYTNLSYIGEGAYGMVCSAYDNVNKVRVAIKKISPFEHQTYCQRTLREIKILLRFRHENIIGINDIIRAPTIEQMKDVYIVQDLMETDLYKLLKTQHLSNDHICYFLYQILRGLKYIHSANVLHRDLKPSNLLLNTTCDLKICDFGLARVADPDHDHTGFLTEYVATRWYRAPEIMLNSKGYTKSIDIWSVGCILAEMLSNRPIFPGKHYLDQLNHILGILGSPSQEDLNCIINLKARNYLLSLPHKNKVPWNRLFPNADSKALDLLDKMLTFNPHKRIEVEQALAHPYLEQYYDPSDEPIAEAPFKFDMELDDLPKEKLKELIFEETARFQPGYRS

MDA-MB-231 [26] = assay: Induction of apoptosis in human MDA-MB-231 cells assessed as late apoptotic cells at 0.3 uM after 24 hrs by annexin V-FITC/propidium iodide staining-based flow cytometric analysis (reference value: 2.67%); type: functional
Mus musculus [27] = assay: In vivo inhibition of MEK phosphorylation in tumor of SCID mouse xenografted with human MDA-MB-231 cells at 30 mg/kg/day, po administered for 18 days measured post last dose by immunohistochemical analysis relative to vehicle-treated control; type: functional, organism-based; method in brief: as §3

Chain of Tyrosine-protein kinase Yes (P07947 whole entry): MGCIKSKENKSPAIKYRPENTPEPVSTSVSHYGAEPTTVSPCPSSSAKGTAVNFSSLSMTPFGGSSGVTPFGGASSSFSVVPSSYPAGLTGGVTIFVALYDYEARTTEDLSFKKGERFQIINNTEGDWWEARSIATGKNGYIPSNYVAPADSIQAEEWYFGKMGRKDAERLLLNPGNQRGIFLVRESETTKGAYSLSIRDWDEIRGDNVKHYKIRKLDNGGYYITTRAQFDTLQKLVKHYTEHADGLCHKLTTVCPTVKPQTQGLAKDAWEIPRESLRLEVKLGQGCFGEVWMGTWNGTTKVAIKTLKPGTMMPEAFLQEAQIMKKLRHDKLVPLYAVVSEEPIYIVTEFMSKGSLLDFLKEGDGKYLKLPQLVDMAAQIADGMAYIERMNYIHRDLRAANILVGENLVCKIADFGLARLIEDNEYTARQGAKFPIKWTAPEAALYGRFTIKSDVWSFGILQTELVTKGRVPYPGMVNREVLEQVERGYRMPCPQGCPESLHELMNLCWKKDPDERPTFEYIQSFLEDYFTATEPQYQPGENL

CCn1nc(C#Cc2cc(C(=O)Nc3ccc(CN4CCN(C)CC4)c(C(F)(F)F)c3)ccc2C)c2c(N)ncnc21 gave an IC50 [1] of 10000 nM, an IC50 [2] of 0.8 nM and an AUC (Rattus norvegicus) of 4772.5 µg/L/h. The IC50 [3] was > 10000 nM, the inhibition in vivo at 30 mg/kg/day (MDA-MB-231 [4]) was > 100% and the IC50 (MDA-MB-231 [5]) was 11 nM. For the same compound, the inhibition (Mus musculus [6]) was “Active”, the viability at 0.3 µM (MDA-MB-231 [7]) was 63.2% and the Cmax [8] was 215 ng/mL. The Activity (MDA-MB-231 [9]) was “inactive”, the viability at 0.1 µM (MDA-MB-231 [10]) was 69.2% and the IC50 [11] was > 10000 nM. The TGI (MDA-MB-231 [12]) was “Active”, the IC50 [13] was > 10000 nM and the Activity (MDA-MB-231 [14]) was “Active”. The Activity (MDA-MB-231 [15]) was 10.4%, the Activity (MDA-MB-231 [16]) was “Dose-dependent effect” and the inhibition (Mus musculus [17]) was “Active”. For the same compound, the IC50 [18] was > 10000 nM, the Tmax [19] was 12 h and the IC50 [20] was 0.9 nM. The Activity (MDA-MB-231 [21]) was 24.1%, the inhibition (MDA-MB-231 [22]) was “Active” and the IC50 [23] was 30 nM. For the same compound, the Activity (MDA-MB-231 [24]) was “Active”, the IC50 [25] was > 10000 nM and the Activity (MDA-MB-231 [26]) was 15.5%. The inhibition (Mus musculus [27]) was “Active”.
